In test [1] the target is T1, Muscarinic acetylcholine receptor (Rattus norvegicus) (UniProt P08482+P08483+P08485+P08911+P10980). The test is described as follows: Evaluated for displacement of [3H]oxotremorine-M binding ([3H]OXO-M) at muscarinic acetylcholine receptor in rat forebrain membranes. The test is classed as cell membranes. Also on record: concentration or dose not given beside the values. The conditions noted are these: Membrane. In a few lines:
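Sprague-Dawley rat forebrain membranes. Incubated with 2.7 nM [3H]Oxo-M in 50 mM NaPO4, 2 mM MgCl2, pH 7.4, 20 min at 37 °C. Filtered on glass fiber presoaked in 0.05% polyethylenimine. Nonspecific binding defined with 1 μM atropine. Single concentration 1 μM, triplicate, averaged over two to five trials. Read-out is percent displacement of specific binding.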

Test [2] concerns the target Muscarinic acetylcholine receptor M3 (Mus musculus) (UniProt Q9ERZ3). As to the kind of experiment: Increase in phosphoinositide (PI) metabolism in A9L-cholinergic receptor, muscarinic 3 expressing cells was measured at 100 uMolar. The test is classed as functional. The conditions noted are these: 100 uM. A digest of the protocol: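 A9L fibroblasts transfected with m3 receptor, grown in DMEM with 10% newborn calf serum. Labeled overnight with [3H]myo-inositol, preincubated 5 min at 37 °C in 10 mM LiCl DMEM-Hepes. Compound at 100 μM final, 30 min at 37 °C. Labeled inositol phosphates extracted by ion exchange. Result expressed as percent of the oxotremorine-M response, duplicate determinations.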

Test [3] concerns the target T2, cyclic AMP phosphoprotein (Rattus norvegicus) (UniProt Q712U5).
T2 sequence (whole entry): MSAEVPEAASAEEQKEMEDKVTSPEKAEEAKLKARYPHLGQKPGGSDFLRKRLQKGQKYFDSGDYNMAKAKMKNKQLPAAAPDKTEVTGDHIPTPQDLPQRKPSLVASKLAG
The test is described as follows: The percent inhibition of cyclic AMP(cAMP) formation in NG108-15 cells expressed in m40AChR was measured. Type of test: functional, cell-based. The conditions noted are these: concentration not given here. In a few lines:
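NG108-15 cells expressing m4 receptors; compound at 100 μM. Cyclic AMP inhibition expressed as percent of Oxo-M (100%), average of two or three trials.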

In test [4] the test system is A9. The test is described as follows: Increase in phosphoinositide (PI) metabolism in A9L-m1 cells at 100 uM. The test is classed as functional, Mus musculus.
The target of test [5] is T1, Muscarinic acetylcholine receptor (Rattus norvegicus). The test is described as follows: Displacement of [3H]N-methylscopolamine ([3H]NMS) binding at muscarinic acetylcholine receptor in rat cerebral cortical membranes. Type of test: cell membranes. Also noted: concentration or dose not given beside the values. The note with it: Membrane. A digest of the protocol: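 Rat (Sprague-Dawley, either sex, 200 g) forebrain membranes, homogenized and washed in 50 mM sodium phosphate pH 7.4. 200-300 μg membrane incubated with 0.5 nM [3H]NMS plus compound (single concentration, 100 μM) in phosphate-buffered saline, 60 min at 37 °C. Filtered on glass fiber, scintillation counted. Nonspecific binding defined with 1 μM atropine. Triplicate. Reported as percent displacement.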

Sequence of Muscarinic acetylcholine receptor M3 (Mus musculus) (Q9ERZ3 whole entry): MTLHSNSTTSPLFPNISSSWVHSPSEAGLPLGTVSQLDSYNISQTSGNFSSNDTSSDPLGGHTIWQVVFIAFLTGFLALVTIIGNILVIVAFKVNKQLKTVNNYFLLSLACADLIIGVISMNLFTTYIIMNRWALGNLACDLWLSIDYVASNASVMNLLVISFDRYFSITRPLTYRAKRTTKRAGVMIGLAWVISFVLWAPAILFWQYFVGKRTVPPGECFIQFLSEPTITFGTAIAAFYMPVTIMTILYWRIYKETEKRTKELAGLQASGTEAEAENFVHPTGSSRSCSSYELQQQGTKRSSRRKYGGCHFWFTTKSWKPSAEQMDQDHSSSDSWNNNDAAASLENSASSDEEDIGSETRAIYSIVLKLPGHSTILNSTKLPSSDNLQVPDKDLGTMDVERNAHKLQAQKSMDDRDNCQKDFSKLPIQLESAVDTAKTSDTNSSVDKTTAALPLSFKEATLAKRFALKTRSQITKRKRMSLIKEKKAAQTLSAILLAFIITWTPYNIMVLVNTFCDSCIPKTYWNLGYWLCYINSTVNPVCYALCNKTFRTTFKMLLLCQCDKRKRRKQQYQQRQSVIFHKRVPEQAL

The inhibition is the drop in the measured response relative to a control, in per cent. Take `CC(=O)N(C)CC#CCN1CCC[C@H]1CF.O=C(O)C(=O)O`: the Displacement in test [1] came to 50.5%; in test [5] it was 53.8%. In addition, the results for the PI turnover in test [2] and in test [4] were 10.6 and 11.1, respectively. Also, the inhibition in test [3] came to 62.4%.

The values are drawn from ChEMBL document CHEMBL1125621, “Muscarinic receptor binding and activation of second messengers by substituted N-methyl-N-[4-(1-azacycloalkyl)-2-butynyl]acetamides” (1991).
